# Experimental data from ChEMBL document CHEMBL1126944, “Benzoquinazoline inhibitors of thymidylate synthase: enzyme inhibitory activity and cytotoxicity of some sulfonamidobenzoylglutamate and related derivatives” (J Med Chem, 1993).
# Legend:
# MOLT-4 [1] = experiment: Inhibition constant against the transport of [3H]- methotrexate (MTX) by MOLT-4 T-cell; assay type: functional, Homo sapiens
# In short: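 Uptake of [3H]methotrexate, a substrate of the reduced folate carrier, into MOLT-4 T-cell leukemia cells measured with and without compound. Inhibition constant derived against this transport.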
# MCF7 [2] = experiment: Cell culture cytotoxicity of MCF-7 breast adenocarcinoma cells; assay type: functional, Homo sapiens
# In short: (§1)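 MCF-7 cells kept in folic acid-free RPMI 1640 with 10 nM (6R,S)-5-formyltetrahydrofolic acid as sole folate plus 10% charcoal-dialyzed FBS. MTT dye-reduction assay after continuous drug exposure for 96 h. Value is the concentration giving 50% reduction in growth rate.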
# SW480 [3] = experiment: Cell culture cytotoxicity of SW480 colon adenocarcinoma cells.; assay type: functional, Homo sapiens
# In short: (§2)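 SW480 or MOLT-4 cells grown in folic acid-free RPMI 1640 supplemented with 10 nM (6R,S)-5-formyltetrahydrofolic acid and 10% charcoal-dialyzed FBS. Continuous 72 h drug exposure, growth read by MTT tetrazolium dye reduction. Reported as the concentration halving growth rate.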
# Thymidylate synthase [4] = molecular target: T1, Thymidylate synthase (Homo sapiens, UniProt P04818); experiment: Inhibition of purified human thymidylate synthase (TS) isolated from an Escherichia coli harboring a plasmid with thy A gene cloned from SV40 transformed human fibroblast cells; assay type: cell-free
# In short: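 Purified recombinant human TS, expressed in E. coli from a thyA gene cloned from SV40-transformed human fibroblasts. Inhibition was measured by a modified tritium-release assay. Ki was estimated by treating compounds as tight-binding noncompetitive inhibitors.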
# [5] = Velocity compared to a control 50 uM aminopterin run on each test; assay type: ADME
# In short: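 Substrate activity toward partially purified hog liver folylpolyglutamate synthetase. Velocity expressed as percent of a 50 µM aminopterin control included in every run.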
# Thymidylate synthase [6] = molecular target: T1, Thymidylate synthase; experiment: Inhibition of purified human thymidylate synthase isolated from an Escherichia coli harboring thy A gene cloned from SV40 transformed human fibroblast cells; assay type: cell-free
# [7] = Ratio of relative velocity to that of the Michaelis constant
# SW480 [8] = experiment: Cell culture cytotoxicity of SW480 colon adenocarcinoma cells; assay type: functional, Homo sapiens; in short: as §2
# MOLT-4 [9] = experiment: Cell culture cytotoxicity of MOLT-4 T-cell leukemia cells; assay type: functional, Homo sapiens; in short: as §2
# Thymidylate synthase [10] = molecular target: T1, Thymidylate synthase; experiment: Inhibitory activity against thymidylate synthase (TS); settings: read-out: I50
# Sus scrofa = organism: Sus scrofa; settings: Liver
# MOLT-4 [11] = molecular target: MOLT-4
# MCF7 [12] = experiment: Cell culture cytotoxicity (CCCT) of MCF-7 breast adenocarcinoma cells; assay type: functional, Homo sapiens; in short: as §1
# T1 sequence (P04818 whole entry): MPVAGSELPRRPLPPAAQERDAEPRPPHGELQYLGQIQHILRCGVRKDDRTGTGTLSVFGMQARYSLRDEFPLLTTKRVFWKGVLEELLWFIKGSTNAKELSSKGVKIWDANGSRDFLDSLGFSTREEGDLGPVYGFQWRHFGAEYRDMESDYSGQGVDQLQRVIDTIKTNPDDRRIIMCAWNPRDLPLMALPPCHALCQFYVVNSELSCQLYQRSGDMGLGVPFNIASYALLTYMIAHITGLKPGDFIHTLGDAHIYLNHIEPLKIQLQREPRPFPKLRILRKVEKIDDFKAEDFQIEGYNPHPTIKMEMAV
SMILES,CCCT (MCF7 [2]),Vm rel [5],CCCT (SW480 [8]),other results
Nc1nc(O)c2c(ccc3cc(S(=O)(=O)Nc4ccc(C(=O)N[C@@H](CCC(=O)O)C(=O)O)cc4)c(Br)cc32)n1,>50 µM,–,–,Inhibition (MOLT-4 [1]): 45%; CCCT (SW480 [3]): >50 µM; Ki (Thymidylate synthase [4]): 16400 nM
Cc1nc2ccc3ccc(S(=O)(=O)Nc4ccc(C(=O)N[C@@H](CCC(=O)O)C(=O)O)cc4)cc3c2c(=O)[nH]1,–,185%,–,Ki (Thymidylate synthase [6]): 5.5 nM; V/K [7]: 59.6
Nc1nc(O)c2c(n1)CCc1cc(Br)c(S(=O)(=O)Nc3ccc(C(=O)N[C@@H](CCC(=O)O)C(=O)O)cc3)cc1-2,>100 µM,28.9%,>100 µM,–
Nc1nc(O)c2c(ccc3ccc(NS(=O)(=O)c4ccc(C(=O)N[C@@H](CCC(=O)O)C(=O)O)cc4)cc32)n1,–,–,–,Inhibition (MOLT-4 [1]): 42%; CCCT (SW480 [3]): >100 µM; Ki (Thymidylate synthase [4]): 100 nM
C#CCN(c1ccc(C(=O)N[C@@H](CCC(=O)O)C(=O)O)cc1)S(=O)(=O)c1ccc2c(c1)CCc1nc(N)nc(O)c1-2,>50 µM,–,>50 µM,CCCT (MOLT-4 [9]): >50 µM
Nc1nc(O)c2c(n1)CCc1ccc(S(=O)(=O)Nc3ccc(C(=O)N[C@@H](CCC(=O)O)C(=O)O)cc3)cc1-2,0.65 µM,115%,7.9 µM,CCCT (MOLT-4 [9]): 2.4 µM
Cc1nc(O)c2c(n1)CCc1ccc(S(=O)(=O)N(C)c3ccc(C(=O)N[C@@H](CCC(=O)O)C(=O)O)cc3)cc1-2,>50 µM,–,>50 µM,–
Nc1nc(O)c2c(n1)CCc1cc(S(=O)(=O)Nc3ccc(C(=O)N[C@@H](CCC(=O)O)C(=O)O)cc3)ccc1-2,25 µM,102%,–,–
Cc1nc(O)c2c(ccc3ccc(S(=O)(=O)Nc4ccc(C(=O)N[C@@H](CCC(=O)O)C(=O)O)cc4)cc32)n1,0.07 µM,–,2.4 µM,CCCT (MOLT-4 [9]): 0.12 µM; Km (Sus scrofa): 3.11 µM; Ki (MOLT-4 [11]): 4900 nM
Cc1nc(O)c2c(n1)CCc1ccc(S(=O)(=O)Nc3ccc(C(=O)N[C@@H](CCC(=O)O)C(=O)O)cc3)cc1-2,0.65 µM,109%,4.1 µM,CCCT (MOLT-4 [9]): 0.2 µM
Nc1nc(O)c2c(n1)CCc1ccccc1-2,>100 µM,–,–,–
Nc1nc(O)c2c(ccc3ccc(Br)cc32)n1,–,–,–,CCCT (MCF7 [12]): 10 µM; Ki (Thymidylate synthase [4]): 20 nM
Cc1nc(O)c2c(ccc3ccccc32)n1,>100 µM,–,–,–
Cc1nc(O)c2c(ccc3c(S(=O)(=O)Nc4ccc(C(=O)N[C@@H](CCC(=O)O)C(=O)O)cc4)cccc32)n1,50 µM,–,>100 µM,Vel rem [5]: 55.2%
Cc1nc(O)c2c(n1)CCc1ccccc1-2,>100 µM,–,–,–
